# Screens as filed in PubChem BioAssay.
# A selection: hits, their analogues and other compounds. The true share with any hit is near 2.9%.
# Statin myotox sup: suppression of simvastatin myotoxicity; C2C12 myotubes + simvastatin, ATP luminescence, 48 h; scaled: DMSO 0, geranylgeraniol control 100; rescue of ATP level, % at 7.49 µM; actives 0.78% (n = 330,000); AID 602340;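 active means mean ATP rescue above about 67%, or every replicate alone reaching that limit, limit read from the data, passing the limit was not always enough; inconclusive means no clear call, values can overlap the other calls; inactive means mean under the limit and some replicate under it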;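 further: myotubes were challenged with 10 µM simvastatin during compound exposure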
# PGC1a acetyl inh: PGC1a acetylation modulation, inhibitor mode; AID 651687; actives 0.17% (n = 350,000); inhibition, % at 15.6 µM; U2OS PGC1a acetylation, AlphaScreen anti-acetyl-lysine; with virally co-expressed GCN5 acetyltransferase;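 active means every replicate shows inhibition of at least 40%; inconclusive means mean inhibition at least 40% but some replicate below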
# S100A4 MyoIIA: blocks human S100A4 binding to myosin IIA peptide; P26447; S100A4/TAMRA-MyoIIA peptide fluorescence polarization; inhibition, % at 10.7 µM; actives 0.14% (n = 360,000);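 active means mean inhibition of at least 70% across replicates, with every replicate also reaching that level; inconclusive means mean inhibition reaches 70% but some replicates fall short; inactive means mean inhibition below 70%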
# Target sequence (P26447 whole entry, looked up): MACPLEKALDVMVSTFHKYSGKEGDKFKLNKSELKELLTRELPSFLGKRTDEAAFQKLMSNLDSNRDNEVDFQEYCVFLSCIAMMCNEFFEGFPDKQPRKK
#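 Material: S100A4 monomer protein | Medium: HEPES pH 7.2 with CaCl2, KCl, NaCl, DTT, Triton | Reagent: Labelled myosin peptide probe, 5 nM | Doses: One dose per compound | Times: 5 min incubation before reading | Benchmarks: Neutral control DMSO, positive control TFP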
# SIRT5 inh: blocks human SIRT5 desuccinylation of peptide; inhibition, % at 15 µM; Q9NXA8; AID 652115; actives 1.1% (n = 330,000); Purified SirT5, succinyl-peptide AMC, trypsin-coupled fluorescence; in the data active means inhibition above about 15%; inconclusive means no clear call, values can overlap the other calls
# Target sequence (Q9NXA8 whole entry, looked up): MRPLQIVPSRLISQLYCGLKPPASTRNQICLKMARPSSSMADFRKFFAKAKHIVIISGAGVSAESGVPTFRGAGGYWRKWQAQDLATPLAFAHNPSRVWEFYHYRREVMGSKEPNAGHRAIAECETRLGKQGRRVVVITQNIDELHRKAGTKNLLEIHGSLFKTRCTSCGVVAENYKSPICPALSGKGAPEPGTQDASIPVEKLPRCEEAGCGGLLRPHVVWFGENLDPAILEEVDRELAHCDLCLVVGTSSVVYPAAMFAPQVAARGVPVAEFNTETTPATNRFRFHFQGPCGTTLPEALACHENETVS
# DENV2 CPE rescue: protects cells from dengue virus 2 cytopathic effect | CPE inhibition, % at 9.99 µM | actives 1.7% (n = 350,000) | DENV2-infected cells, cytopathic effect rescue, plate reader; in the data active means CPE inhibition above about 20%, passing the limit was not always enough; inconclusive means no clear call, values can overlap the other calls; tested in BHK-21 cells
# A number is an active result; . = inactive; ? = inconclusive; / = no result given; ! = not active in a repeat.
SMILES,Statin myotox sup,PGC1a acetyl inh,S100A4 MyoIIA,SIRT5 inh,DENV2 CPE rescue
COCCNC(=O)COc1ncnc2ccc(Br)cc12,.,.,/,/,/
C[C@H](CO)N1C[C@H](C)[C@H](CN(C)Cc2ccc(C(F)(F)F)cc2)OCCCC[C@H](C)Oc2ccc(NC(=O)Cc3ccccc3)cc2C1=O,.,.,.,.,.
COc1cccc(S(=O)(=O)N(C)C[C@@H]2OCc3ccccc3-c3ccccc3C(=O)N([C@H](C)CO)C[C@H]2C)c1,/,.,.,.,.
C[C@H](CO)N1C[C@H](C)[C@H](CN(C)C(=O)Nc2ccc(C(F)(F)F)cc2)Oc2c(NS(=O)(=O)c3ccc(F)cc3)cccc2C1=O,.,.,.,.,.
O=C(O)c1ccc(-c2ccc(/C=C3\NC(=O)N(Cc4ccc(Cl)cc4)C3=O)o2)cc1Cl,.,.,.,26,.
O=C(N[C@H]1CC[C@H](CCNC(=O)C2CCC2)O[C@@H]1CO)c1ccccn1,.,.,.,.,.
CN(Cc1ccccc1)C(=O)c1nc[nH]c1C(=O)N1CCN(C(=O)OC(C)(C)C)CC1,.,.,.,/,42
C[C@H](CO)N1C[C@H](C)[C@H](CN(C)S(=O)(=O)c2ccc(F)cc2)OCCCC[C@H](C)Oc2ccc(NS(C)(=O)=O)cc2C1=O,105.5,.,.,.,.
COc1ccc(CN(C)C[C@H]2OCCCC[C@@H](C)Oc3ccc(NC(=O)NC4CCCCC4)cc3C(=O)N([C@H](C)CO)C[C@@H]2C)cc1,/,.,.,.,.
C/C=C(\C)CN1CCC(n2nccc2NC(=O)CCc2ccccc2)CC1,.,.,.,.,101
COc1cccc(C(=O)Nc2ccc3c(c2)C(=O)N(C)C[C@@H](OC)[C@H](C)CN[C@H](C)CO3)c1,.,.,.,.,.
COCC(=O)N1[C@@H](C#N)[C@@H](c2ccccc2-c2cccc(OC)c2)[C@@H]1CO,/,.,.,.,.
COc1ccc(NC(=O)Nc2ccc3c(c2)C(=O)N([C@H](C)CO)C[C@@H](C)[C@H](CN(C)C)OCCCC[C@@H](C)O3)cc1,.,.,.,.,.
CCCNC(=O)N1CC2(CCN(C(=O)COC)CC2)c2c(n(C)c3cc(OC)ccc23)[C@@H]1CO,/,.,/,/,70
CC1(C(=O)NCc2cccs2)Cc2c(-c3cccc(C(F)(F)F)c3)ccnc2O1 (centres undefined),.,.,.,.,27
Cc1c(Cl)cccc1Nc1nc(N)nc(CN2CCCCCC2)n1,90,.,/,/,/
COc1ccc(CNC(=O)C[C@@H]2CC[C@@H](NS(=O)(=O)c3cccc(OC)c3)[C@H](CO)O2)cc1,.,.,.,.,.
CN(C)C(=O)c1ccc(-c2ccccc2[C@H]2[C@H](C#N)N(C(=O)C3CCC3)[C@H]2CO)cc1,/,.,.,.,.
c1ccc(CCNCCCOc2cccc3ccccc23)cc1,.,.,.,.,35.2
COc1ccc(NC(=O)CN(C)C(=O)c2cc(S(=O)(=O)N3CCCCCC3)ccc2OC)cc1,.,.,.,.,.
O=C(C[C@@H]1C[C@@H]2c3cc(NC(=O)NC4CCCCC4)ccc3O[C@@H]2[C@H](CO)O1)NCc1ccccn1,.,.,.,.,.
Cc1ccc2cc(CN(Cc3ccco3)C(=O)NCc3ccccc3)c(=O)[nH]c2c1C,.,.,/,/,/
O=C(C[C@@H]1C=C[C@@H](NC(=O)c2ccccn2)[C@H](CO)O1)NCc1cccc(F)c1,.,.,.,.,36
C[C@H](CO)N1C[C@H](C)[C@H](CN(C)C(=O)Nc2ccc(C(F)(F)F)cc2)OCCCC[C@H](C)Oc2ccc(NS(=O)(=O)c3ccc(Cl)cc3)cc2C1=O,/,.,.,39.9,.
C[C@H]1CN([C@@H](C)CO)C(=O)CCCn2nncc2CO[C@@H]1CN(C)C(=O)CCCN(C)C,.,.,.,22,.
SMILES,Statin myotox sup,PGC1a acetyl inh,S100A4 MyoIIA,SIRT5 inh,DENV2 CPE rescue
O=C(Cc1ccccc1)c1ccc(O)cc1,.,.,.,18,.
O=C(C[C@@H]1C[C@H]2c3cc(NS(=O)(=O)c4ccc(F)cc4)ccc3O[C@H]2[C@@H](CO)O1)NCc1cccc(F)c1,.,.,.,.,.
CCCNC(=O)N1CC2(CN(S(=O)(=O)c3ccc(OC)cc3)C2)c2c(n(C)c3cc(OC)ccc23)[C@H]1CO,/,.,.,16,.
COCCOc1cc(NC(=O)c2cccc(OC)c2)c(Cl)cc1Cl,/,/,.,.,.
CCC(=O)N1[C@@H]2CN(C(=O)CC(F)(F)F)c3ccccc3[C@@H]2[C@@H]1CO,.,.,.,.,.
O=C(N[C@H]1CC[C@H](CCn2cc(C3(O)CCCC3)nn2)O[C@H]1CO)c1ccccc1F,.,.,.,.,.
CC(C)CC#Cc1ccc2c(c1)O[C@H](CN(C)S(=O)(=O)c1cccc(F)c1)[C@@H](C)CN([C@H](C)CO)S2(=O)=O,.,.,.,16,.
O=C(Cc1ccccc1)c1ccc(Cl)cc1,/,/,.,.,.
CCN(CC)CCCNC(CC(=O)Nc1cccc([N+](=O)[O-])c1)C(=O)O (centres undefined),/,.,.,.,30
C[C@H](CO)N1C[C@H](C)[C@H](CN(C)C)Oc2ccc(NC(=O)CCCCCC(=O)Nc3ccccc3N)cc2C1=O,/,.,.,.,.
Cc1ccccc1C(=O)Nc1nnc(-c2ccc(C(C)(C)C)cc2)s1,/,.,/,/,/
Cc1ccc(NC(=O)c2ccccc2N(C)S(C)(=O)=O)cc1C,105.9,.,/,/,/
Cc1cc(N)n(-c2ccc(C(=O)O)cc2)n1,.,.,.,.,.
C[C@H]1CN([C@@H](C)CO)C(=O)c2cc(Br)cnc2O[C@H]1CN(C)C(=O)C1CCOCC1,.,.,.,.,24
CC1=NCCN1CCNC(=O)Nc1ccc(F)cc1,/,.,.,17,.
COc1ccc(C(=O)N2CCN(c3ccccc3OC)CC2)cc1,.,/,.,/,.
COc1ccccc1C(=O)N1[C@@H](C(C)C)COc2cc(Br)ccc2S1(=O)=O,.,/,.,.,78
Cn1ncc(C#N)c1/N=C/N1CCOCC1,117,.,/,/,/
CCCC(=O)Nc1ccc2c(c1)C(=O)N(C)[C@@H]1CC[C@@H](CC(=O)NCCc3ccncc3)O[C@H]1CO2,.,.,.,.,.
O=C(O)c1ccc(N2C(=O)/C(=C/C=C/c3ccccc3)SC2=S)cc1,/,/,.,.,.
C[C@H]1CCCCO[C@H](CN(C)C(=O)Nc2ccc(C(F)(F)F)cc2)[C@@H](C)CN([C@@H](C)CO)C(=O)c2cc(NC(=O)Cc3ccccc3)ccc2O1,/,.,/,/,.
O=C1CSC(c2cn(-c3ccccc3)nc2-c2ccccc2)N1Cc1ccco1 (centres undefined),74,.,/,/,/
COc1cccc(S(=O)(=O)N2C[C@@H](O)COC[C@@H]3O[C@@H](CC(=O)N4CCCCC4)CC[C@H]32)c1,.,.,.,.,29
